The results in this text go back to ChEMBL document CHEMBL1124084, “Studies on scavengers of active oxygen species. 1. Synthesis and biological activity of 2-O-alkylascorbic acids” (J Med Chem, 1988).

Each structure is given as a SMILES string. A value given as a limit tells only on which side of the number the result lay.

The species named for assay [1] is Rattus norvegicus. Put plainly: Inhibition of lipid peroxidation was determined with rat brain tissue homogenates. It counts as functional. The method, boiled down: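 Brains excised from male SD rats (12 weeks), exsanguinated under pentobarbital anesthesia; 5% homogenate in phosphate buffer pH 7.4 incubated with test drug 1 h at 37 °C; lipid peroxide quantified by thiobarbituric acid method.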

The species named for assay [2] is Rattus norvegicus. Put plainly: Antilipid peroxidation was determined. The assay is classed as functional. The method, boiled down:
(§1)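 Rat brain lipid peroxidation: brains from male SD rats (12 weeks old), exsanguinated under pentobarbital anaesthesia, homogenized to 5% in phosphate buffer pH 7.4. Homogenate incubated with test drug at 37 °C for 1 h. Lipid peroxide quantified by the thiobarbituric acid method.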

The nature of assay [3]: Reducing activity determined by the use of stable radical alpha,alpha-di-phenyl-beta-picrylhydrazyl (DPPH). Also on record: concentration or dose not given beside the values.
For assay [4], the species on record is Rattus norvegicus. Description: Antilipid peroxidation was measured at 10e-5 M concentration. It counts as functional. The method, boiled down:
as §1

Assay [5] deals with Rattus norvegicus. Put plainly: Effect of AOS scavenger on ventricular tachycardia (VT),arrhythmias induced by ischemia-reperfusion in anesthetized rat, duration at 3 mg/kg. The assay is classed as functional, Cardiac ventricle.
Assay [6] deals with Rattus norvegicus. Put plainly: Effect of AOS scavenger on premeture ventricular complexes PVCs, arrhythmias induced by ischemia-reperfusion in anesthetized rat, duration at 10 mg/kg. The assay is classed as functional, Cardiac ventricle. Particulars: 10 mg/kg.
For assay [7], the system named is Rattus norvegicus. Description: Effect of AOS scavenger on ventricular fibrillation (VF),arrhythmias induced by ischemia-reperfusion in anesthetized rat, duration at 3 mg/kg. It counts as functional, Cardiac ventricle.
Assay [8] concerns Rattus norvegicus. Put plainly: Effect of AOS scavenger on ventricular fibrillation (VF),arrhythmias induced by ischemia-reperfusion in anesthetized rat, incidence at 3 mg/kg; 3/10. It counts as functional, Cardiac ventricle.
Assay [9] deals with Rattus norvegicus. Description: Effect of AOS scavenger on ventricular fibrillation (VF), arrhythmias induced by ischemia-reperfusion in anesthetized rat, frequency, timesat 3 mg/kg. The assay is classed as functional, Cardiac ventricle.
Assay [10] concerns Rattus norvegicus. Description: Effect of AOS scavenger on ventricular tachycardia (VT), arrhythmias induced by ischemia-reperfusion in anesthetized rat, frequency, timesat 10 mg/kg. It counts as functional, Cardiac ventricle.
In assay [11] the test system is Rattus norvegicus. Description: Effect of AOS scavenger on ventricular tachycardia (VT),arrhythmias induced by ischemia-reperfusion in anesthetized rat, incidence at 10 mg/kg; 13/13. The assay is classed as functional, Cardiac ventricle.
The test system of assay [12] is Rattus norvegicus. Description: Effect of AOS scavenger on ventricular fibrillation (VF),arrhythmias induced by ischemia-reperfusion in anesthetized rat, duration at 10 mg/kg. It counts as functional, Cardiac ventricle.
Assay [13] deals with Rattus norvegicus. Description: Effect of AOS scavenger on ventricular fibrillation (VF),arrhythmias induced by ischemia-reperfusion in anesthetized rat, incidence at 1 mg/kg; 5/14. It counts as functional, Cardiac ventricle.
The subject of assay [14] is Rattus norvegicus. Description: Effect of AOS scavenger on ventricular fibrillation (VF), arrhythmias induced by ischemia-reperfusion in anesthetized rat, frequency, times at 10 mg/kg. It counts as functional, Cardiac ventricle. Particulars: 10 mg/kg.
Assay [15] relates to Rattus norvegicus. Description: Effect of AOS scavenger on premeture ventricular complexes PVCs, arrhythmias induced by ischemia-reperfusion in anesthetized rat, duration at 1 mg/kg. The assay is classed as functional, Cardiac ventricle.
The subject of assay [16] is Rattus norvegicus. Put plainly: Effect of AOS scavenger on ventricular tachycardia (VT),arrhythmias induced by ischemia-reperfusion in anesthetized rat, duration at 10 mg/kg. The assay is classed as functional, Cardiac ventricle. To be noted: 10 mg/kg.
The subject of assay [17] is Rattus norvegicus. Description: Effect of AOS scavenger on ventricular tachycardia (VT),arrhythmias induced by ischemia-reperfusion in anesthetized rat, frequency, times at 1 mg/kg. It counts as functional, Cardiac ventricle.
Assay [18] relates to Rattus norvegicus. Put plainly: Effect of AOS scavenger on ventricular tachycardia (VT),arrhythmias induced by ischemia-reperfusion in anesthetized rat duration at 1 mg/kg. It counts as functional, Cardiac ventricle.
The subject of assay [19] is Rattus norvegicus. Description: Effect of AOS scavenger on premeture ventricular complexes PVCs, arrhythmias induced by ischemia-reperfusion in anesthetized rat, duration at 3 mg/kg. It counts as functional, Cardiac ventricle.
The test system of assay [20] is Rattus norvegicus. Description: Effect of AOS scavenger on ventricular tachycardia (VT),arrhythmias induced by ischemia-reperfusion in anesthetized rat, frequency, times at 3 mg/kg. It counts as functional, Cardiac ventricle.
Assay [21] deals with Rattus norvegicus. Description: Effect of AOS scavenger on ventricular tachycardia (VT),arrhythmias induced by ischemia-reperfusion in anesthetized rat, incidence at 3 mg/kg; 10/10. It counts as functional, Cardiac ventricle.
Assay [22] relates to Rattus norvegicus. Description: Effect of AOS scavenger on ventricular fibrillation (VF),arrhythmias induced by ischemia-reperfusion in anesthetized rat, incidence at 10 mg/kg; 4/13. The assay is classed as functional, Cardiac ventricle.
Assay [23] deals with Rattus norvegicus. Description: Effect of AOS scavenger on ventricular fibrillation (VF),arrhythmias induced by ischemia-reperfusion in anesthetized rat, duration at 1 mg/kg. The assay is classed as functional, Cardiac ventricle.
In assay [24] the test system is Rattus norvegicus. Description: Effect of AOS scavenger on ventricular fibrillation (VF), arrhythmias induced by ischemia-reperfusion in anesthetized rat, frequency, times at 1 mg/kg. The assay is classed as functional, Cardiac ventricle.

The term IC50 denotes the concentration needed to halve the response being measured.

Molecule `CCCCCCCCCCCCCCCCCCCCCOC1=C(O)OC(C(O)CO)C1=O` (configuration not stated) showed an IC50 in the assay listed under Rattus norvegicus [1] of 11 µM. The same molecule gave an Antilipid peroxidation in the assay filed under Rattus norvegicus [2] of 30.6%. The molecule further displayed a Reducing activity in assay [3] of 94.3%.
As to `CCCCCCCCCCCCCCCCCCOC1=C(O)O/C(=C\CO)C1=O`, in the assay listed under Rattus norvegicus [4], the Antilipid peroxidation stood at 53.5%. Besides, the IC50 in the assay listed under Rattus norvegicus [1] came to 8.5 µM.
`CCCCCCCCOC1=C(O)OC(C(O)CO)C1=O` (configuration not stated): in the assay listed under Rattus norvegicus [4], the Antilipid peroxidation was found to be 1.6%. In [3], this molecule yielded a Reducing activity of 93.9%.
On to `CCCCCCCCCCCOC1=C(O)OC(C(O)CO)C1=O` (configuration not stated), for which the IC50 in the assay listed under Rattus norvegicus [1] was determined as 13 µM. Moreover, in the assay filed under Rattus norvegicus [2], the Antilipid peroxidation is 43.4%. In addition, the Reducing activity in [3] is 94.6%.
`CCCCCCCCCCCCCCCCCCOC1=C(O)[C@@H](C(O)CO)OC1=O` (stereo in doubt; 5k): the Duration with Rattus norvegicus [5] is less than 6.9 s; in the assay with Rattus norvegicus [7], less than 1.5 s; in the assay on Rattus norvegicus [12] it was 0.5 s; with Rattus norvegicus [16] it was 12 s; with Rattus norvegicus [18] it was 11.4 s; in the assay on Rattus norvegicus [23] it was less than 4.1 s. In addition, the Activity with Rattus norvegicus [6] is reported as 12 min; in the assay on Rattus norvegicus [15] it was 3.4 min; in the assay with Rattus norvegicus [19], less than 4.5 min. The Incidence in the assay on Rattus norvegicus [8] is on record as 3 N; in the assay on Rattus norvegicus [11], 13 N; in the assay with Rattus norvegicus [13], 5; in the assay with Rattus norvegicus [21], 10 N; in the assay on Rattus norvegicus [22], 4 N. For the same molecule, the Frequency in the assay on Rattus norvegicus [9] is given as less than 0.7; in the assay with Rattus norvegicus [10], 5.2; with Rattus norvegicus [14] it was less than 0.5; in the assay with Rattus norvegicus [17] it was 4.3; in the assay with Rattus norvegicus [20] it was 4; in the assay with Rattus norvegicus [24], less than 1.1. Moreover, the IC50 in the assay listed under Rattus norvegicus [1] was determined as 4.3 µM.
`CCCCCCCCCCCCCCCCOC1=C(O)OC(C(O)CO)C1=O` (configuration not stated) displayed an IC50 in the assay filed under Rattus norvegicus [1] of 6.8 µM. The molecule further showed an Antilipid peroxidation in the assay listed under Rattus norvegicus [2] of 56.1%.
Regarding `CCCCCCCCCCCCCCCCCCOC1=C(O)OC(C(O)COC(C)=O)C1=O` (configuration not stated), the Antilipid peroxidation in the assay filed under Rattus norvegicus [4] amounted to 76.3%. The molecule also displayed an IC50 in the assay listed under Rattus norvegicus [1] of 4.2 µM.
With `CCCCCCCCCCCCCCCCCCOC1=C(OC)C(C(O)CO)OC1=O` (configuration not stated), the Antilipid peroxidation in the assay filed under Rattus norvegicus [4] came to 12.5%.
Molecule `CCCCCCCCCCOC1=C(O)OC(C(O)CO)C1=O` (configuration not stated) came in with an IC50 in the assay filed under Rattus norvegicus [1] of 13 µM. The molecule further showed an Antilipid peroxidation in the assay listed under Rattus norvegicus [2] of 42.5%.
For the molecule `CCCCCCCCCCCCCCCCCCOC1=C(O)OC(CCO)C1=O` (configuration not stated), the IC50 in the assay filed under Rattus norvegicus [1] came to 6.8 µM. Also, in the assay listed under Rattus norvegicus [2], the Antilipid peroxidation was determined as 52%. Also, the Reducing activity in assay [3] amounted to 93.9%.
As to `CCCCCCOc1ccc(COC2=C(O)OC(C(O)CO)C2=O)cc1` (configuration not stated), the Antilipid peroxidation in the assay filed under Rattus norvegicus [2] was 38.8%.
